# Screening data: PubChem BioAssay, SRMLSC
# Yeast growth inh: growth inhibitors of yeast BB579 in restrictive medium, primary screen, yeast lifespan-shortening project, S. cerevisiae; OD615, 48 h; inhibition, % at 10 µM; 140,000 compounds, 0.51% hits; AID 804, 2007;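 active means inhibition above a set limit, 3 SD over the mean compound inhibition, cut at about 44% in these data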
#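 Test system: S. cerevisiae DeaD strain BB579 yeast; Medium: restrictive CSMM-D medium; Compound: one dose, 10 µM compound with 0.25% DMSO; Incubation: 4 h cell preincubation, 48 h compound exposure, 30 °C humidified; Signal: OD at 615 nm; Benchmarks: amphotericin B at 10 µg/mL as positive control.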
# Yeast life ext: compounds extending yeast replicative lifespan, primary screen, S. cerevisiae, OD615; S. cerevisiae growth with nicotinamide; deaD strain in restrictive glucose medium; inhibition of the nicotinamide effect, % at 10 µM; 130,000 compounds, 0.68% hits; AID 775, 2007;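 active means inhibition above a set limit, placed 3 SD over the median of all compounds, cut at about 26% in these data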;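 further: 0% = nicotinamide-treated wells and 100% = cells grown without nicotinamide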
#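 Assay system: DeaD-strain S. cerevisiae. Medium: CSMM-D glucose medium, restrictive. Reagent: nicotinamide, 1.5 mM, co-present with compound. Compound: 10 µM single point, 0.25% DMSO. Schedule: culture preincubation 4 h, compound exposure 48 h, both 30 °C. Detection: absorbance at 615 nm.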
# RAM inhibit: inhibitors of the yeast RAM network, primary screen, dse1pr::URA3 reporter, 5-FOA selection | S. cerevisiae dse1pr::URA3 reporter, 5-FOA growth OD615, 2 d; analog-sensitive cbk1-as2 kinase mutant strain | inhibition, % at 50 µM | 190,000 compounds, 1.8% hits | AID 868, 2007;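 active means inhibition above a set limit, 3 SD over mean compound inhibition, cut at about 8.4% in these data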;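 further: 0% = DMSO-only wells with no growth and 100% = 10 µM 1-NA-PP1 full growth; inhibition rescues growth on 5-FOA so higher OD means more RAM inhibition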
# Numbers without * were called inactive; . = no result shown. A selection: hits, their analogues and other compounds. The true share with any hit is near 2.6%.
SMILES,Yeast growth inh,Yeast life ext,RAM inhibit
CCOc1ccc(-c2[nH]ncc2Oc2cccc(OC)c2)c(O)c1,85.8*,-24.1,-1.0
CC(=O)Nc1ccc(S(=O)(=O)Nc2nc3ccc(C)cc3s2)cc1,10.4,-4.2,4.0
O=C(CSc1ccc2c(c1)OCCO2)NCCc1ccc(Cl)cc1Cl,-17.4,-0.8,8.4*
COCCn1c(SCC(=O)c2ccccc2)nc2ccccc2c1=O,.,.,9.8*
OCCNC(=S)NCCc1ccccc1,-20.5,3.0,-0.4
O=c1c2ccccc2c(/C=N/NS(=O)(=O)c2ccccc2)c(O)n1-c1ccccn1,.,.,2.4
CCOC(=O)c1[nH]c2ccc(OCC)cc2c1NC(=O)CN1CCC2(CC1)OCCO2,-65.2,57.0*,1.8
COc1ccc(CN2C(=O)c3ccccc3C(/C=N\OCc3ccc(F)cc3)C2=O)cc1 (stereo unspecified),-6.6,-10.7,6.2
NS(=O)(=O)c1ccc(NC(=O)/C=C/c2cn(-c3ccccc3)nc2-c2cccc(Cl)c2)cc1,.,.,3.4
Cc1ccc(-n2c(SC3CCOC3=O)nc3ccccc3c2=O)cc1 (stereo unspecified),.,.,7.0
COc1ccccc1-c1noc(-c2cc(OC)c(OC)c(OC)c2)n1,-27.6,-8.4,6.0
C#CCOc1ccc(Cl)cc1/C=N/O,-13.8,-15.5,0.4
Cc1ccc(S(=O)(=O)N2CCCC2C(=O)NCc2ccc3c(c2)OCO3)cc1 (stereo unspecified),.,.,1.4
O=C(Nc1cc(C(F)(F)F)ccc1Cl)C(Sc1cccc[n+]1[O-])c1ccccc1 (stereo unspecified),92.7*,-8.0,-1.4
N#Cc1c2n(c(=S)n(-c3ccc(F)cc3)c1=O)CCCCC2,.,.,2.2
CN1CCC(NC(=S)Nc2cccc([N+](=O)[O-])c2)CC1,.,.,0.7
O=C(Cn1nnc(-c2ccccc2F)n1)Nc1ccc2c(c1)OCO2,-11.6,-8.0,1.3
CC(=O)Nc1cccc(OCC(=O)Nc2ccccc2)c1,-23.7,-4.9,-0.9
CCOc1cc(/C=N/N=C(N)N)ccc1OCc1ccc(Cl)cc1,-33.9,-4.1,9.8*
COc1ccc(OC)c(C(=O)COC(=O)c2ccccc2O)c1,0.0,-18.6,8.7*
O/N=C/c1cc(Cl)ccc1OCc1cccc2ccccc12,75.6*,-8.6,3.2
CCOC(=O)C1CCN(Cc2cc(C(C)(C)C)c(O)c(C(C)(C)C)c2)CC1,.,.,0.0
COc1ccc(Nc2nc(N/N=C/c3ccc(N(C)C)cc3)nc(C)c2[N+](=O)[O-])cc1,-53.7,5.1,10.0*
Cc1ccc(/C([O-])=C(/C(=S)NCCN2CCOCC2)[n+]2ccccc2)cc1[N+](=O)[O-],.,.,1.7
CCCCC(CC)CNC(=O)Cn1c(=S)[nH]c2ncccc2c1=O (stereo unspecified),.,.,3.0
SMILES,Yeast growth inh,Yeast life ext,RAM inhibit
Cc1cc(N)n(-c2ccc(S(N)(=O)=O)cc2[N+](=O)[O-])n1,.,.,1.5
N#Cc1nc(Cc2ccccc2)oc1N1CCN(c2cccc(Cl)c2)CC1,-33.7,-4.9,11.3*
NC(=O)c1sc2nc(-c3ccco3)ccc2c1N,53.3*,-24.5,1.7
COC(=O)c1ccc(-c2ccco2)n1Cc1ccccc1Cl,-11.1,-11.8,0.0
COc1cccc2sc(Nc3nnc(-c4ccc(F)cc4)o3)nc12,-26.8,2.8,0.0
O=C(O)C(O)C(O)c1nc2ccccc2[nH]1 (stereo unspecified),.,.,1.8
CCCCc1c(C(=O)O)cc(OC)cc1C(=O)O,-26.8,.,0.2
CCC(=O)Oc1ccc(C(=O)Nc2c[nH]c(=O)[nH]c2=O)cc1,-8.5,-2.5,2.3
CN(C)S(=O)(=O)Oc1cccc(C(=O)Nc2ccc([N+](=O)[O-])cc2)c1,.,.,5.2
Cc1ccc(OCc2cn3cccnc3n2)cc1,-38.5,-2.9,5.6
O=C(Cc1ccccc1)Oc1coc(CSc2ncccn2)cc1=O,.,.,3.0
O=[N+]([O-])c1ccc(COc2cccc(CNc3ccc(F)cc3)c2)cc1,-27.0,-0.1,9.9*
O=C(c1ccccn1)N1CC=C(c2ccccc2)CC1,.,.,0.6
COc1ccc(CCn2c(C)nc3c(c(=O)c4ccccc4n3C)c2=O)cc1,-34.6,21.3,-0.2
CCc1cccc(C)c1NC(=S)NCCc1c(C)[nH]c2ccc(C)cc12,45.1*,2.2,7.0
CC(c1ccco1)N(C(=O)c1ccccc1NS(=O)(=O)c1cc([N+](=O)[O-])ccc1Cl)c1ccccn1 (stereo unspecified),-29.0,59.0*,2.7
C=CCN1C=C/C(=C\C=C(C#N)C#N)c2ccccc21,-28.9,-2.2,4.2
COc1cccc(/C=C/C(=O)Nc2ccccc2N2CCOCC2)c1,.,.,-1.1
COc1ccc(C)cc1NC(=O)C(c1ccccc1)N1CCNC(=O)C1 (stereo unspecified),.,.,0.8
O=c1cc(-c2ccccc2)n(S(=O)(=O)c2ccccc2)o1,79.6*,2.5,-1.5
CCOC(=O)c1sc(NC(=O)COC(=O)C(CCSC)NC(C)=O)nc1C (stereo unspecified),-44.7,2.3,0.9
Cc1ccc(-c2csc(NC(=O)C3=NN(c4ccccc4)C(=O)CC3)n2)cc1,-38.6,-2.5,4.4
O=C(Cc1ccccc1)Nc1c2c(nn1-c1cccc(Cl)c1)CS(=O)(=O)C2,-11.9,-3.5,2.3
c1ccc2c(c1)oc1c(N3CCOCC3)ncnc12,55.6*,-14.4,0.3
